Eight compounds from ChEMBL document CHEMBL5376019, “Design, synthesis and evaluation of 2-phenylpyrimidine derivatives as novel antifungal agents targeting CYP51” (RSC Med Chem, 2024) can be followed below.

For series [1], the system named is Candida albicans. Put plainly: Antifungal activity against Candida albicans CPCC400616 assessed as fungal growth inhibition. The series is classed as functional. A digest of the protocol:
(§1)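 Broth microdilution per NCCLS M27-A3, with fluconazole as positive control. Assay medium was RPMI 1640 buffered with MOPS. Inocula were diluted to 1–5 × 10^3 CFU mL−1 and seeded in 96-well plates. Compounds were dissolved in DMSO and serially diluted in the growth medium. MIC was the read-out.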

The next series relates to Nakaseomyces glabratus. Description: Antifungal activity against clinical isolate Candida glabrata assessed as fungal growth inhibition. The series is classed as functional. A digest of the protocol:
as §1

Another series has as its system Pichia kudriavzevii. Description: Antifungal activity against Pichia kudriavzevii GIM 2.1 assessed as fungal growth inhibition. Format: functional. A digest of the protocol:
as §1

Another series has as its system Candida parapsilosis. Description: Antifungal activity against Candida parapsilosis GIM 2.190 assessed as fungal growth inhibition. The series is classed as functional. Conditions: Lodderomyces parapsilosis. A digest of the protocol:
as §1

The subject of series [2] is Candida albicans. Description: Antifungal activity against Candida albicans ATCC SC5314 assessed as fungal growth inhibition. Format: functional. A digest of the protocol: as §1
A further series concerns Cryptococcus neoformans. Put plainly: Antifungal activity against Cryptococcus neoformans CGMCC 2.3161 assessed as fungal growth inhibition. The series is classed as functional. A digest of the protocol:
as §1

For another series, the system named is Candida tropicalis. Put plainly: Antifungal activity against Candida tropicalis CGMCC 2.3739 assessed as fungal growth inhibition. The series is classed as functional. A digest of the protocol: as §1
Another series concerns MDA-MB-231. Put plainly: Cytotoxicity against human MDA-MB-231 cells assessed as reduction in cell viability at 32 uM incubated for 24 hrs by CCK-8 assay. The series is classed as toxicity, cell-based. Conditions: mda-mb-231, 24 h. A digest of the protocol:
(§2)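 Cells from ATCC were grown in RPMI-1640 or DMEM with 10% FBS and 1% penicillin/streptomycin. They were seeded at 5 × 10^4 cells/well and allowed to adhere overnight at 37 °C, 5% CO2, with at least 6 replicates per group. Compounds were applied at 2–64 μM for 24 h; medium-only wells served as control. Viability was measured by CCK-8 absorbance at 450 nm.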

The test system of the next series is L929. Description: Cytotoxicity against mouse L929 cells assessed as reduction in cell viability at 32 uM incubated for 24 hrs by CCK-8 assay. Format: toxicity, cell-based. The note with it: l929, 24 h. A digest of the protocol:
as §2

The next series concerns DU-145. Put plainly: Cytotoxicity against human DU-145 cells assessed as reduction in cell viability at 32 uM incubated for 24 hrs by CCK-8 assay. The series is classed as toxicity, cell-based. The note with it: du-145, 24 h. A digest of the protocol:
as §2
(Tetrazolium dyes change colour on reduction, which living cells bring about.)

A further series concerns the target CYP2C19 (Homo sapiens, UniProt P33261). Description: Inhibition of CYP2C19 in human liver microsomes using S-mephenytoin as substrate at 10 uM incubated for 10 min by LC-MS/MS analysis relative to control. Format: ADME, Microsome. The note with it: probe S-mephenytoin. A digest of the protocol:
(§3)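 Human liver microsomes (0.253 mg mL−1) were used with probe substrates: phenacetin 90 μM (1A2), diclofenac 8 μM (2C9), S-mephenytoin 20 μM (2C19), dextromethorphan 4 μM (2D6), and midazolam 2 μM plus testosterone 50 μM (3A4). Test compound was at 10 μM. Mixtures were preincubated 5 min at 37 °C, then started with an NADPH regenerating system and run 10 min at 37 °C. Reactions were stopped with internal standard and supernatant analysed by LC-MS/MS. Isoform-selective inhibitors at 10 μM served as positive controls.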
Background: Liver microsomes are a subcellular fraction often used to study metabolism.

Series [3] in a line: Metabolic stability in human liver microsomes assessed as half life measured upto 60 min by LC-MS/MS analysis. The series is classed as ADME, Microsome. A digest of the protocol:
(§4)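 Human liver microsomes were diluted to 0.59 mg mL−1 in 100 mM potassium phosphate buffer and prewarmed 10 min at 37 °C. Compound was added from a 100 μM working solution. Incubation was 60 min at 37 °C with NADPH, alongside a no-cofactor control. Samples taken at 5, 15, 30, 45 and 60 min were quenched in acetonitrile containing tolbutamide and labetalol, centrifuged, and analysed by LC-MS/MS.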

Series [4] can be described thus: Metabolic stability in human liver microsomes assessed as intrinsic clearance measured upto 60 min by LC-MS/MS analysis. Format: ADME, Microsome. Conditions: 1 h. A digest of the protocol: as §4
Another series addresses T1, CYP1A2 (Homo sapiens, UniProt P05177).
T1 sequence (P05177 whole entry): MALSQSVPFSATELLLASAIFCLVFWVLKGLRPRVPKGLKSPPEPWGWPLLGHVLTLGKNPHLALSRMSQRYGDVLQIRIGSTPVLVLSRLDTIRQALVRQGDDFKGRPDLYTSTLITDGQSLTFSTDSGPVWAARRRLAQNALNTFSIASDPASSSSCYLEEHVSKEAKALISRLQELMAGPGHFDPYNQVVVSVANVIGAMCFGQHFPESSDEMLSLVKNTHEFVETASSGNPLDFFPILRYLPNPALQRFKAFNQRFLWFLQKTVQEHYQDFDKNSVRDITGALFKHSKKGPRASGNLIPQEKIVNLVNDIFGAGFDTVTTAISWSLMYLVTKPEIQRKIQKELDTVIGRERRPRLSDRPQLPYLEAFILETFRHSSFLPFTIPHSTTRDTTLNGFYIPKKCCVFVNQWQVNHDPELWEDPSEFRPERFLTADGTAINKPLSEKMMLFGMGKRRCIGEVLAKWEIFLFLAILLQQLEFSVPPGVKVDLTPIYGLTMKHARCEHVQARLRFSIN
Put plainly: Inhibition of CYP1A2 in human liver microsomes using phenacetin as substrate at 10 uM incubated for 10 min by LC-MS/MS analysis relative to control. The note with it: probe phenacetin. Format: ADME, Microsome. A digest of the protocol: as §3

Series [5] in a line: Metabolic stability in human liver microsomes assessed as remaining measured upto 60 min by LC-MS/MS analysis. Format: ADME, Microsome. The note with it: read-out: Stability. A digest of the protocol: as §4
The target of a further series is CYP3A4 (Homo sapiens, UniProt P08684). Put plainly: Inhibition of CYP3A4 in human liver microsomes using midazolam and testosterone as substrates at 10 uM incubated for 10 min by LC-MS/MS analysis relative to control. Format: ADME, Microsome. The note with it: probe midazolam and testosterone. A digest of the protocol: as §3
CYP3A4, sequence (P08684 whole entry): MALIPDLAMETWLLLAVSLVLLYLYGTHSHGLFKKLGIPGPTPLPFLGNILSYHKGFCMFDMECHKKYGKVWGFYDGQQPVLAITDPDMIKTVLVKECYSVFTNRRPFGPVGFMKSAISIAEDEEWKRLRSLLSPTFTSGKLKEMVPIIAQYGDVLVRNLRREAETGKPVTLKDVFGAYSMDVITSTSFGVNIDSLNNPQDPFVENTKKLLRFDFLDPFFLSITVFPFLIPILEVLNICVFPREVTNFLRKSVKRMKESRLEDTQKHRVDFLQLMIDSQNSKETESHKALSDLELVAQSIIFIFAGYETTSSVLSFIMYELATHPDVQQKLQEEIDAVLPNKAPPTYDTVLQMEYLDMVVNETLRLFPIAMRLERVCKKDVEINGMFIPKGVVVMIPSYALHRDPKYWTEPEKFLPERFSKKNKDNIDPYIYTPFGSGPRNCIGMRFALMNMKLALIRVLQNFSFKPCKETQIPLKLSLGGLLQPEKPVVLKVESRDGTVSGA
The next series deals with CYP2D6 (Homo sapiens, UniProt P10635). Put plainly: Inhibition of CYP2D6 in human liver microsomes using dextromethorphan as substrate at 10 uM incubated for 10 min by LC-MS/MS analysis relative to control. Format: ADME, Microsome. Conditions: probe dextromethorphan. A digest of the protocol: as §3
CYP2D6, sequence (P10635 whole entry): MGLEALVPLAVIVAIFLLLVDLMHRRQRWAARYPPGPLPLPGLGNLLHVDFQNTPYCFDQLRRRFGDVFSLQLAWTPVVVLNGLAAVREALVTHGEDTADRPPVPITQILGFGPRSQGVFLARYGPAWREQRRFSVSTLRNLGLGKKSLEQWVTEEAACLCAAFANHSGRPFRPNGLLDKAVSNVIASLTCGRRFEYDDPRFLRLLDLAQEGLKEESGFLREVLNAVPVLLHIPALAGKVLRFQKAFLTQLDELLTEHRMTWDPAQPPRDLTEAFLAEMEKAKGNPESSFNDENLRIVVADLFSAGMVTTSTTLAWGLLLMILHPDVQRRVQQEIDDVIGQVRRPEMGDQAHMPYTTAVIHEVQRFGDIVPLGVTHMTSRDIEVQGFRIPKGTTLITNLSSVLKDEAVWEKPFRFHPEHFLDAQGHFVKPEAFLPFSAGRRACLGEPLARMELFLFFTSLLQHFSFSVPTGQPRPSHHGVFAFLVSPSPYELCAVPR
In a further series the target is CYP2C9 (Homo sapiens, UniProt P11712). Description: Inhibition of CYP2C9 in human liver microsomes using diclofenac as substrate at 10 uM incubated for 10 min by LC-MS/MS analysis relative to control. The note with it: probe diclofenac. Format: ADME, Microsome. A digest of the protocol:
as §3

The MIC is the least concentration at which growth counts as inhibited. The inhibition is the drop in the measured response relative to a control, in per cent. The term half-life denotes how long it takes for the measured level to halve.

≈ marks a conversion by molar mass, not a printed value.

CYP2C9, sequence (P11712 whole entry): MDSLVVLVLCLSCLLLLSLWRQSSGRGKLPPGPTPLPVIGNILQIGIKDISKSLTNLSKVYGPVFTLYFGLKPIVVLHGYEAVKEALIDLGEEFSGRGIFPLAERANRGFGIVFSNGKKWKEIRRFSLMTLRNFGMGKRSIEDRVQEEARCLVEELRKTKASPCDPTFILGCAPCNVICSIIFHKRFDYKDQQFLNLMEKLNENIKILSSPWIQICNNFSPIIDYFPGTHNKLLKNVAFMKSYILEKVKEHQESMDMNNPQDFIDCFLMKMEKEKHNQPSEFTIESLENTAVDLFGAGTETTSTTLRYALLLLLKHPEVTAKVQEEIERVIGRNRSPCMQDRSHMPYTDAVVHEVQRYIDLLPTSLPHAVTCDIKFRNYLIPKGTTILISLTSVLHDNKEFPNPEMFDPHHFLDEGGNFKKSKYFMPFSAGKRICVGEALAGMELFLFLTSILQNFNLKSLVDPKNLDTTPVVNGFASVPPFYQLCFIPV
CYP2C19, sequence (P33261 whole entry, canonical isoform): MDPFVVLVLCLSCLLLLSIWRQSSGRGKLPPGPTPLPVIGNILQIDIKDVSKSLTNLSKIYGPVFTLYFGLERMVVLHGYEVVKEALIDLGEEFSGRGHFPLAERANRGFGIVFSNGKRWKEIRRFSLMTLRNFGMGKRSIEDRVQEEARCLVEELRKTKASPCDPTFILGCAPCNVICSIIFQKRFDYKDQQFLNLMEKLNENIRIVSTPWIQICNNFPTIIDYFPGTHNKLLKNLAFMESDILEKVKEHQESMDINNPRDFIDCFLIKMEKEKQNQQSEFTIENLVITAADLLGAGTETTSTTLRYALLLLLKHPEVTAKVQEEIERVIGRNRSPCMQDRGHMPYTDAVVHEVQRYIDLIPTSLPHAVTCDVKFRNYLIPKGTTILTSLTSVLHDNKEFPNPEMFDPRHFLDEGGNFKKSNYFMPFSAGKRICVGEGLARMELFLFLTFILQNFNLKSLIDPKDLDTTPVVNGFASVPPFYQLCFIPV

As for `O=C(NC(Cn1ccnc1)C(=O)c1ccc(Cl)cc1)c1cnc(-c2cccc(F)c2)nc1` (racemic), the MIC is 32 µg/mL (≈ 71.1 µM) in the series on Candida albicans [1]; greater than 64 µg/mL in the series on Nakaseomyces glabratus; greater than 64 µg/mL in the series on Pichia kudriavzevii; greater than 64 µg/mL in the series on Candida parapsilosis; 1 µg/mL (≈ 2.22 µM) in the series with Candida albicans [2]; greater than 64 µg/mL with Cryptococcus neoformans. In addition, the MIC with Candida tropicalis was greater than 64 µg/mL.

As to `Cc1ccc(C(=O)C(Cn2ccnc2)NC(=O)c2cnc(-c3cccc(F)c3)nc2)cc1` (racemic), the MIC in the series on Candida albicans [1] was determined as 4 µg/mL (≈ 9.31 µM); in the series on Nakaseomyces glabratus it was 8 µg/mL (≈ 18.6 µM); in the series on Pichia kudriavzevii, 4 µg/mL (≈ 9.31 µM); in the series on Candida parapsilosis, 4 µg/mL (≈ 9.31 µM); with Candida albicans [2] it was 1 µg/mL (≈ 2.33 µM); with Cryptococcus neoformans, 64 µg/mL (≈ 149 µM). The MIC in the series with Candida tropicalis stood at 1 µg/mL (≈ 2.33 µM). The Activity entry with MDA-MB-231, in the series with L929 and in the series on DU-145 was “Non-Toxic” in each case.

Take `O=C(NC(Cn1ccnc1)C(=O)c1ccc(Br)cc1)c1cnc(-c2cccc(F)c2)nc1` (racemic): the minimum inhibitory concentration (MIC) in the series with Candida albicans [1] was 8 µg/mL (≈ 16.2 µM); in the series on Nakaseomyces glabratus, greater than 64 µg/mL; in the series with Pichia kudriavzevii it was greater than 64 µg/mL; in the series on Candida parapsilosis it was greater than 64 µg/mL; in the series with Candida albicans [2], 0.5 µg/mL (≈ 1.01 µM); with Cryptococcus neoformans, greater than 64 µg/mL. In addition, in the series with Candida tropicalis, the minimum inhibitory concentration (MIC) was 16 µg/mL (≈ 32.4 µM).

Regarding `O=C(NC(Cn1ccnc1)C(=O)c1ccccc1)c1cnc(-c2ccc(Cl)cc2F)nc1` (racemic), the MIC with Candida albicans [1], with Nakaseomyces glabratus, in the series with Pichia kudriavzevii, in the series on Candida parapsilosis, in the series on Candida albicans [2] and with Cryptococcus neoformans was greater than 64 µg/mL in each case. The MIC in the series on Candida tropicalis was greater than 64 µg/mL.

As for `COc1ccc(C(=O)C(Cn2ccnc2)NC(=O)c2cnc(-c3cccc(F)c3)nc2)cc1` (racemic), the MIC with Candida albicans [1] is 1 µg/mL (≈ 2.24 µM); in the series with Nakaseomyces glabratus, 1 µg/mL (≈ 2.24 µM); in the series on Pichia kudriavzevii it was 1 µg/mL (≈ 2.24 µM); in the series with Candida parapsilosis, 1 µg/mL (≈ 2.24 µM); in the series with Candida albicans [2], 0.25 µg/mL (≈ 0.561 µM); in the series with Cryptococcus neoformans it was 32 µg/mL (≈ 71.8 µM). Also, the MIC in the series with Candida tropicalis came out at 0.25 µg/mL (≈ 0.561 µM). The inhibition at 10 min, 10 µM came out at 89.4% on CYP2C19; 38.4% on CYP1A2; 92.3% on CYP3A4; 72.3% on CYP2D6; 89.8% against CYP2C9. Besides, the half-life in series [3] was 14.8 min. In addition, the Activity result in the series on MDA-MB-231, with L929 and in the series on DU-145 was “Non-Toxic” each time. Besides, the CLH in [4] was determined as 94 µL/min/mg. In series [5], the remaining at 1 h worked out at 6.33%.

On to `O=C(NC(Cn1ccnc1)C(=O)c1ccc(I)cc1)c1cnc(-c2cccc(F)c2)nc1` (racemic), for which the minimal inhibitory concentration (MIC) with Candida albicans [1] is 32 µg/mL (≈ 59.1 µM); with Nakaseomyces glabratus, greater than 64 µg/mL; with Pichia kudriavzevii it was greater than 64 µg/mL; in the series with Candida parapsilosis it was greater than 64 µg/mL; with Candida albicans [2] it was 1 µg/mL (≈ 1.85 µM); with Cryptococcus neoformans, greater than 64 µg/mL. Besides, the MIC in the series on Candida tropicalis was greater than 64 µg/mL.

On to `O=C(NC(Cn1ccnc1)C(=O)c1ccc(F)cc1)c1cnc(-c2cccc(F)c2)nc1` (racemic), for which the MIC in the series on Candida albicans [1] was greater than 64 µg/mL; in the series with Nakaseomyces glabratus it was greater than 64 µg/mL; in the series on Pichia kudriavzevii it was greater than 64 µg/mL; with Candida parapsilosis, greater than 64 µg/mL; in the series with Candida albicans [2], 16 µg/mL (≈ 36.9 µM); with Cryptococcus neoformans, greater than 64 µg/mL. Further, the minimal inhibitory concentration (MIC) in the series with Candida tropicalis is greater than 64 µg/mL.

As for `OC(Cn1cncn1)(Cn1cncn1)c1ccc(F)cc1F` [FLUCONAZOLE], the minimal inhibitory concentration (MIC) with Candida albicans [1] stood at 1 µg/mL (≈ 3.27 µM); with Nakaseomyces glabratus, 4 µg/mL (≈ 13.1 µM); in the series with Pichia kudriavzevii, 8 µg/mL (≈ 26.1 µM); with Candida parapsilosis, 2 µg/mL (≈ 6.53 µM); in the series with Candida albicans [2], 0.5 µg/mL (≈ 1.63 µM); in the series with Cryptococcus neoformans, 4 µg/mL (≈ 13.1 µM). In addition, in the series on Candida tropicalis, the MIC came out at 0.5 µg/mL (≈ 1.63 µM).
